Laboratory results from ChEMBL document CHEMBL4376856, “Discovery of N-(4-Aminobutyl)-N'-(2-methoxyethyl)guanidine as the First Selective, Nonamino Acid, Catalytic Site Inhibitor of Human Dimethylarginine Dimethylaminohydrolase-1 (hDDAH-1)” (J Med Chem, 2020).

How the values were obtained:
[1] = target: Nitric oxide synthase, inducible (Homo sapiens) (UniProt P35228); assay: Inhibition of iNOS (unknown origin) assessed as formation of methemoglobin from oxyhemoglobin at 1 mM using L-arginine as substrate in presence of oxyhemoglobin and NADPH by UV-vis spectrophotometry relative to control
Sequence of Nitric oxide synthase, inducible (Homo sapiens) (P35228 whole entry): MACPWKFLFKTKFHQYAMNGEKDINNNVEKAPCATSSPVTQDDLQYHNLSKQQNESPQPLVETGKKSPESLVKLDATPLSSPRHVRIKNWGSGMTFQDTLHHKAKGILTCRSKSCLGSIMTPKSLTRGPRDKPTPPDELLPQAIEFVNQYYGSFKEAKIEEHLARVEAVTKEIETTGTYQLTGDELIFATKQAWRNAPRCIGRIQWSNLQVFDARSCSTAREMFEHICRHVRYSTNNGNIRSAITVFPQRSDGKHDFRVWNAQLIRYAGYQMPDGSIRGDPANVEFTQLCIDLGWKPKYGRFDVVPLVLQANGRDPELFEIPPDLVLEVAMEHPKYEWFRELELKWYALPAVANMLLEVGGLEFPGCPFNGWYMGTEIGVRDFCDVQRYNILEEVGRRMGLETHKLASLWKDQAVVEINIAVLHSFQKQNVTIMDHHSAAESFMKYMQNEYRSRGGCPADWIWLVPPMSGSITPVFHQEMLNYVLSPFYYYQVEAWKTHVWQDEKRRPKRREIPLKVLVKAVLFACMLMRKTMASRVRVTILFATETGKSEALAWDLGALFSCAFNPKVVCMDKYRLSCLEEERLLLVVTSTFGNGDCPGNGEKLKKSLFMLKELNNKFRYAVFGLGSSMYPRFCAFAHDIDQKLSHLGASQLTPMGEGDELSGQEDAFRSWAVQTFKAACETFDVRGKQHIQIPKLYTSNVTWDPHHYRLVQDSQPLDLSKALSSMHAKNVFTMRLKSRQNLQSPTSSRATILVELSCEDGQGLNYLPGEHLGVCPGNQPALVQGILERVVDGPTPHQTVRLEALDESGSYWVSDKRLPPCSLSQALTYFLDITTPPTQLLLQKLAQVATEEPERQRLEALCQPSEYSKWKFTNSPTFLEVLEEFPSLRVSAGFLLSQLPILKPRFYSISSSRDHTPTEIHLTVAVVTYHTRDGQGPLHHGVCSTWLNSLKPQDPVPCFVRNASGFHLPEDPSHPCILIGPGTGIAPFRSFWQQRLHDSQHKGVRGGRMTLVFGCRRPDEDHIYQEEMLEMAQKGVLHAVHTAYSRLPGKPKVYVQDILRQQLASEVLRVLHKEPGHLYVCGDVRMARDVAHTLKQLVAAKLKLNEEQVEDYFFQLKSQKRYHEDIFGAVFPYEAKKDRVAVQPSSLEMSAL
Method in brief: (§1)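 Each enzyme (arginase, nNOS, eNOS, iNOS) tested with inhibitor at 1 mM; percent inhibition given as the mean ± SD of at least three independent experiments.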

[2] = target: T1, Nitric oxide synthase 3 (Homo sapiens) (UniProt P29474); assay: Inhibition of endothelial NOS (unknown origin) assessed as formation of methemoglobin from oxyhemoglobin at 1 mM using L-arginine as substrate in presence of oxyhemoglobin and NADPH by UV-vis spectrophotometry relative to control; method in brief: as §1
T1 sequence (whole entry): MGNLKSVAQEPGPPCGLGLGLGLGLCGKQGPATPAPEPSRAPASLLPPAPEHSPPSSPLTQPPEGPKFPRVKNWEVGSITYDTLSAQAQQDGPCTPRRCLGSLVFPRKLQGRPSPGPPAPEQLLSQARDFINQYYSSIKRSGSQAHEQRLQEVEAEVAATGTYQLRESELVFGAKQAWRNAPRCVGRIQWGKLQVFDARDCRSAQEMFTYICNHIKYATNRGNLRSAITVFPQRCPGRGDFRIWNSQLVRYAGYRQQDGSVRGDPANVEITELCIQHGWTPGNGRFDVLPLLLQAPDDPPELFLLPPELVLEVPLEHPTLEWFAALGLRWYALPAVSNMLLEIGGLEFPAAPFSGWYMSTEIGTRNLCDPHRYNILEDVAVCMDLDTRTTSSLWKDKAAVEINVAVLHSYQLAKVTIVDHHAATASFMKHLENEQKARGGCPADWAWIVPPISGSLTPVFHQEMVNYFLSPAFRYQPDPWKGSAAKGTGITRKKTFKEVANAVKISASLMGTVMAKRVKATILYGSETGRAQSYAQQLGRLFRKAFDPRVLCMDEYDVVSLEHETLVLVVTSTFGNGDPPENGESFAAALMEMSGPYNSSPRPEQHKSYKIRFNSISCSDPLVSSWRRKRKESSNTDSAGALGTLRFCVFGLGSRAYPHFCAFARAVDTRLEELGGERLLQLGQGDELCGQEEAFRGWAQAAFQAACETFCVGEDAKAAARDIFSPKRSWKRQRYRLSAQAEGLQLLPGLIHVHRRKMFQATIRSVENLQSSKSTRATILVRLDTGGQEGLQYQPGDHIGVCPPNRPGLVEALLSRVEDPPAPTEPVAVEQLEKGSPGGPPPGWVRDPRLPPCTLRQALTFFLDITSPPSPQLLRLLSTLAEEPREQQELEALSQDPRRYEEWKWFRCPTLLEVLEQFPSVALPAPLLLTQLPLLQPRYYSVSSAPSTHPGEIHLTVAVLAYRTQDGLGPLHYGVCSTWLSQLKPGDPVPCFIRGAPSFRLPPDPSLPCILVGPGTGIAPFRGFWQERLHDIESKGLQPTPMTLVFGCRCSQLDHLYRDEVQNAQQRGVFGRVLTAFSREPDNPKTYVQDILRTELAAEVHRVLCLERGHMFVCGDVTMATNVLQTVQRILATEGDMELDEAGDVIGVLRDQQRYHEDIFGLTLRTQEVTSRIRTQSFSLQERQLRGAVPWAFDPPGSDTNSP

Arginase-1 (Bos taurus) = target: T2, Arginase-1 (Bos taurus) (UniProt Q2KJ64); assay: Inhibition of bovine liver arginase at 1 mM using L-arginine as substrate measured after 30 mins by colder reagent based microplate reader assay relative to control; method in brief: as §1
T2 sequence (whole entry): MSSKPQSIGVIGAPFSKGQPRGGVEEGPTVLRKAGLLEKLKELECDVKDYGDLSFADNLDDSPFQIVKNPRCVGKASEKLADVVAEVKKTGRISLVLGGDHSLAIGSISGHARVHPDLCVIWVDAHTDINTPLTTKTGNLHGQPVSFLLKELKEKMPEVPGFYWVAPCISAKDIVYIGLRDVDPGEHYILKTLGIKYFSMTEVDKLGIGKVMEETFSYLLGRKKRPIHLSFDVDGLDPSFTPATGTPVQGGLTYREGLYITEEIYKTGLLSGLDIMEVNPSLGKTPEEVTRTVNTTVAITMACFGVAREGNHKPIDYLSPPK

[3] = target: T3, N(G),N(G)-dimethylarginine dimethylaminohydrolase 1 (Homo sapiens, UniProt O94760); assay: Inhibition of 6xHis-tagged recombinant human DDAH1 expressed in Escherichia coli BL21 cells using NMMA as substrate measured after 30 mins by colder reagent based microplate reader assay
T3 sequence (O94760 whole entry): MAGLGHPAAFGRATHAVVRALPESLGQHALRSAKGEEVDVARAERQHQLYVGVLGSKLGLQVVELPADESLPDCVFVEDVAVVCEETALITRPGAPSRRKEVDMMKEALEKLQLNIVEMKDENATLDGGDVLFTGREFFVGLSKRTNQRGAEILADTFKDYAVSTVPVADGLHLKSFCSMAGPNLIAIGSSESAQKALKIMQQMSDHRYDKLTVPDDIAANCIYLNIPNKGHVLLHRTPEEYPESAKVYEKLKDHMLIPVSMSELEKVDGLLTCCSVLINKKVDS
Method in brief: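 Ki against hDDAH-1, given as the mean ± SD of at least two independent experiments.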

[4] = target: Nitric oxide synthase 1 (Homo sapiens) (UniProt P29475); assay: Inhibition of neuronal NOS (unknown origin) assessed as formation of methemoglobin from oxyhemoglobin at 1 mM using L-arginine as substrate in presence of oxyhemoglobin and NADPH by UV-vis spectrophotometry relative to control; method in brief: as §1
Sequence of Nitric oxide synthase 1 (Homo sapiens) (P29475 whole entry): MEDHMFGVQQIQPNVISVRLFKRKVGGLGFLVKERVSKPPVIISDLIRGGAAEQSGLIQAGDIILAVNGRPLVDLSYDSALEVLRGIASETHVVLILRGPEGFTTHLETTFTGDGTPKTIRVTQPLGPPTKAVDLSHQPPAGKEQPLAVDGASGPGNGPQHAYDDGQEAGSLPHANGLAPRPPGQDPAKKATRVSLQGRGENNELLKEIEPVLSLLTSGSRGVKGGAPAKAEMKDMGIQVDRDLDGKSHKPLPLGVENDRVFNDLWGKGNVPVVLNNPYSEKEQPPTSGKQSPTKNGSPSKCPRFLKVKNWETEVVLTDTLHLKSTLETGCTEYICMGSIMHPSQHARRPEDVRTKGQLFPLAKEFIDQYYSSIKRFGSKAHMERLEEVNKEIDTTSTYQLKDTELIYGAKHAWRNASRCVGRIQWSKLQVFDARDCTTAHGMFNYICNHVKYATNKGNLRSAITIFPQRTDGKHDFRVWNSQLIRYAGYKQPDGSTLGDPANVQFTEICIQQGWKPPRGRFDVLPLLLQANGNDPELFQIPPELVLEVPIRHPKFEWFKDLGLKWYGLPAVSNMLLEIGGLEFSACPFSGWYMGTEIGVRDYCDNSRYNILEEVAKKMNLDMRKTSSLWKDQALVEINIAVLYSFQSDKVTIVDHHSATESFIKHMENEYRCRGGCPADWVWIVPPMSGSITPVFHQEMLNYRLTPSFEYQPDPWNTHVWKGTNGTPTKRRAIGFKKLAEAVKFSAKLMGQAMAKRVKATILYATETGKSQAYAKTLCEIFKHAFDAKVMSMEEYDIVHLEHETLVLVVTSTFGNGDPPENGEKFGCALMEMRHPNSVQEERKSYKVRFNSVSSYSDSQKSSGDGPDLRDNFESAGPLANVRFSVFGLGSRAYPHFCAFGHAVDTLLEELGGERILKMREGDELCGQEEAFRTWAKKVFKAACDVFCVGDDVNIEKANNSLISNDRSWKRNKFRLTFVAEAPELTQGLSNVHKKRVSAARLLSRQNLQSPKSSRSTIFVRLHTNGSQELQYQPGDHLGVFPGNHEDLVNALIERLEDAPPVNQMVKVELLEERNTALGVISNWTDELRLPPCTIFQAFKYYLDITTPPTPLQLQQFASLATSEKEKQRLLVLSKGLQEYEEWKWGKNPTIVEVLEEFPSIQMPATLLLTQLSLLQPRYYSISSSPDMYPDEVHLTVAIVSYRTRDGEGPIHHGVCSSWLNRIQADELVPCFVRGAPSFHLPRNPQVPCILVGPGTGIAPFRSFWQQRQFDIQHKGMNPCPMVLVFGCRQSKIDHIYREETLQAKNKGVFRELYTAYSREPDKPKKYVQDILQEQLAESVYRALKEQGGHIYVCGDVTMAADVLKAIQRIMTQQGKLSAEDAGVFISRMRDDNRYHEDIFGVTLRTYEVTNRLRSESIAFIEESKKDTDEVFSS

[5] = Prodrug conversion in porcine liver mitochondria assessed as N-(4-Aminobutyl)-N'-(2-methoxyethyl)guanidine formation at 3 mM and pH 6 preincubated for 3 mins followed by NADH addition measured after 20 mins under aerobic conditions by RP-HPLC analysis; format: ADME, Sus scrofa; conditions: pig, pH 6, 20 min, 3000 µM
Method in brief: (§2)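 Prodrug incubated with porcine liver subcellular fractions (homogenate, mitochondria, outer mitochondrial membrane vesicles). The formed guanidine was quantified by HPLC after precolumn o-phthalaldehyde derivatization. Data are means ± SD of biological triplicates.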

[6] = Prodrug conversion in porcine liver mitochondrial membrane vesicles assessed as N-(4-Aminobutyl)-N'-(2-methoxyethyl)guanidine formation at 3 mM and pH 6 preincubated for 3 mins followed by NADH addition measured after 20 mins under aerobic conditions by RP-HPLC analysis; format: ADME, cell membranes, Sus scrofa, Mitochondrial membrane vesicle; conditions: pig, pH 6, 20 min, 3000 µM; method in brief: as §2
[7] = target: T4, Mitochondrial amidoxime reducing component 2 (Homo sapiens, UniProt Q969Z3); assay: Substrate activity at human recombinant mARC2 expressed in Escherichia coli assessed as enzyme-mediated N-(4-Aminobutyl)-N'-(2-methoxyethyl)guanidine formation at 3 mM and pH 6 preincubated for 3 mins followed by NADH addition measured after 20 mins under aerobic conditions by RP-HPLC analysis; format: ADME; conditions: pH 6, 20 min, 3000 µM
T4 sequence (Q969Z3 whole entry): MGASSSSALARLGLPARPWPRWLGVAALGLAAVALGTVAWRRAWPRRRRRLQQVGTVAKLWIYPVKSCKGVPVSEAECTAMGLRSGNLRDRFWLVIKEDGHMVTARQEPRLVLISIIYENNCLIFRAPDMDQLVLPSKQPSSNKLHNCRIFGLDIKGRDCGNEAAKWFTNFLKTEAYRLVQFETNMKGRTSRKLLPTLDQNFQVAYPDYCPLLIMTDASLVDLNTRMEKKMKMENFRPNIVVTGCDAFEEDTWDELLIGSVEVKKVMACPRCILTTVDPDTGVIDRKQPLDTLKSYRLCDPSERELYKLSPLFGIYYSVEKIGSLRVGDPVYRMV
Method in brief: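 Incubation used the reconstituted, heterologously expressed human mARC-2 N-reductive system. The guanidine product was measured by HPLC after precolumn derivatization with o-phthalaldehyde.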

[8] = Prodrug conversion in porcine liver homogenate assessed as formation of N-(4-Aminobutyl)-N'-(2-methoxyethyl)guanidine formation at 3 mM and pH 6 preincubated for 3 mins followed by NADH addition measured after 20 mins under aerobic conditions by RP-HPLC analysis; format: ADME, tissue-based, Sus scrofa; conditions: pig, tissue homogenate, pH 6, 20 min, 3000 µM; method in brief: as §2
[9] = Chemical stability of compound at 250 uM in phosphate buffer at pH 2 to 9 and 37 degree C after 24 hrs by RP-HPLC analysis; format: physicochemical; conditions: pH 2, 24 h
HEK-293T [10] = assay: Cytotoxicity against human HEK293T cells assessed as effect on cell viability by measuring ATP content at 0.1 to 1000 uM incubated for overnight by CellTiter-Glo luminescent analysis; format: cell-based
HEK-293T [11] = assay: Cytotoxicity against human HEK293T cells assessed as effect on cell number at 0.1 to 1000 uM incubated for overnight by DAPI staining based analysis
[12] = target: T3, N(G),N(G)-dimethylarginine dimethylaminohydrolase 1; assay: Inhibition of 6xHis-tagged recombinant human DDAH1 expressed in Escherichia coli BL21 cells at 1 mM using NMMA as substrate measured after 30 mins by colder reagent based microplate reader assay

inhibition [1] | inhibition [2] | inhibition (Arginase-1 (Bos taurus)) | Ki [3] | inhibition [4] | Structure (SMILES) | other results
21% | 0% | 15% | 2810 µM | 0% | CCCCCNC(=N)NCCOC | 
 |  |  |  |  | COCCN/C(=N/O)NCCCCN | Drug metabolism [5]: Metabolite_Detected; Drug metabolism [6]: Metabolite_Detected; Activity [7]: Active; Drug metabolism [8]: Metabolite_Detected; Stability [9]: Stable; Activity (HEK-293T [10]): Non-Toxic; Activity (HEK-293T [11]): Non-Toxic
 |  | 70% |  |  | C=CCCNC(=N)NCCC[C@H](N)C(=O)O | 
 |  |  | 1.3 µM |  | N=C(CCl)NCCC[C@H](N)C(=O)O | 
0% |  | 29% |  |  | COCCNC(=N)NCCC[C@H](N)C(=O)O | 
16% | 28% | 22% | 1450 µM | 19% | COCCC(=N)NCCCCN | 
26% | 29% | 20% | 156 µM | 35% | COCCCC(=N)NCCC[C@H](N)C(=O)O | 
100% | 56% | 6% | 768 µM | 99% | C=CCC(=N)NCCCCN | 
0% | 13% | 11% |  | 0% | COCCNC(=N)NCCCCN | Activity (HEK-293T [10]): Non-Toxic; Activity (HEK-293T [11]): Non-Toxic
75% | 89% | 22% | 73 µM | 93% | COCC(=N)NCCC[C@H](N)C(=O)O | 
2% | 13% | 35% | 489 µM | 5% | COCCNC(=N)NCCCCC(=O)O | 
4% | 19% | 20% | 2760 µM | 0% | COCCNC(=N)NCCC(C)C | 
42% | 44% | 21% | 983 µM | 78% | COCC(=N)NCCCCN | 
< 20% | < 20% | < 20% |  | < 20% | COCCCC(=N)NCC[C@H](N)C(=O)O | inhibition [12]: < 20%
 |  |  | 1 µM |  | COCCNC(=N)NCCC[C@H](N)C(=O)NS(C)(=O)=O | 
15% | 36% | 14% |  | 7% | COCCCC(=N)NCCCCN | inhibition [12]: < 20%
23% | 35% | 0% | 59 µM | 5% | C=CCCNC(=N)NCCCCN | 
50% | 54% | 43% | 9 µM | 65% | COCCC(=N)NCCC[C@H](N)C(=O)O | 
 |  | 76% |  |  | C=CCC(=N)NCCC[C@H](N)C(=O)O | 
